From ChEMBL document CHEMBL4825663 (J Med Chem, 2021)
The source made the active and inactive calls. No cut-off for these calls is given here.

Columns and labels:
[1] = Apparent permeability from apical to basolateral side in MDCK-II cells after 120 mins by LC-MS/MS analysis; assay type: ADME, cell-based, Canis lupus familiaris; settings: dog
[2] = biological target: T1, Solute carrier organic anion transporter family member 1B1 (Homo sapiens, UniProt Q9Y6L6); assay: Inhibition of human OATP1B1 assessed as reduction in intracellular probe substrate accumulation upto 100 uM by microplate scintillation counter analysis relative to control; assay type: cell-based
T1 sequence (Q9Y6L6 whole entry): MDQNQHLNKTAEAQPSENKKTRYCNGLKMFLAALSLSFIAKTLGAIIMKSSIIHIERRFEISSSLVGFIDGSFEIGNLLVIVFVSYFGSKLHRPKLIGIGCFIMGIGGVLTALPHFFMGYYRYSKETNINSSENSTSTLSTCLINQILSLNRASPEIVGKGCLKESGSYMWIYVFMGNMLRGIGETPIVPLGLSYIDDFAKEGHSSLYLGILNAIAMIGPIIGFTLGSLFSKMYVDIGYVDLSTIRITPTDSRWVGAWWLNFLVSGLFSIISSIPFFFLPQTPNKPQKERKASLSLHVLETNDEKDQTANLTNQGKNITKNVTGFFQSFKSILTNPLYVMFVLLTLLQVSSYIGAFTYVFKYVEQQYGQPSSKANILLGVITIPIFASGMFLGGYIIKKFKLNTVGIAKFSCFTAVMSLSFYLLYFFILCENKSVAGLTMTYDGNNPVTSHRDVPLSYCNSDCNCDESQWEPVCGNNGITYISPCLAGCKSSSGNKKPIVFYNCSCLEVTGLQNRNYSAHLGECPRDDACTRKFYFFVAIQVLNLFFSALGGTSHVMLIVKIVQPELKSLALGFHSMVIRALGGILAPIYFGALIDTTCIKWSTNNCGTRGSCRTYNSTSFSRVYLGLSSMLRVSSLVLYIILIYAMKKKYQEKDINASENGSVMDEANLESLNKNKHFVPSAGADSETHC
Summary of the method: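 Cellular uptake-inhibition assays used Chinese hamster ovary, HEK293 or MDCKII cells stably expressing the respective human SLC transporter, run alongside the corresponding control cells. Inhibitor was tested at concentrations up to 100 μM.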

[3] = Cmax in Sprague-Dawley rat at 10 mg/kg, po measured upto 48 hrs by LC-MS/MS analysis; settings: in vivo
[4] = Oral bioavailability in Beagle dog at 10 mg/kg measured upto 48 hrs by LC-MS/MS analysis; assay type: ADME, organism-based, Canis lupus familiaris; settings: in vivo
Summary of the method: (§1)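 Plasma pharmacokinetics in male Sprague-Dawley rats and male Beagle dogs (n = 3 per species), each given a single dose by IV at 3 mg/kg and by PO at 10 mg/kg. Cmax, Tmax, T1/2 and AUClast were derived for each route. F (%) was calculated from the PO and IV AUClast.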

[5] = Cmax in Beagle dog at 10 mg/kg, po measured upto 48 hrs by LC-MS/MS analysis; settings: in vivo
[6] = AUClast in Beagle dog at 3 mg/kg, iv measured upto 48 hrs by LC-MS/MS analysis; assay type: ADME, organism-based, Canis lupus familiaris; design: route intravenous, dose 3 mg/kg, time <=48; settings: in vivo
Summary of the method: (§2)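 Single dose in male Sprague-Dawley rats and male Beagle dogs (n = 3 per species), given 3 mg/kg IV or 10 mg/kg PO. Plasma was sampled to derive Cmax, Tmax, T1/2 and AUClast by each route. Oral bioavailability (F) was calculated from the PO and IV AUClast.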

[7] = Oral bioavailability in Sprague-Dawley rat at 10 mg/kg measured upto 48 hrs by LC-MS/MS analysis; assay type: ADME, organism-based; settings: in vivo; summary of the method: as §1
[8] = Drug distribution in Sprague-Dawley rat bile; assay type: ADME, tissue-based; settings: in vivo
[9] = Tmax in Beagle dog at 10 mg/kg, po measured upto 48 hrs by LC-MS/MS analysis; settings: in vivo
[10] = AUClast in Sprague-Dawley rat at 10 mg/kg, po measured upto 48 hrs by LC-MS/MS analysis; assay type: ADME, organism-based; design: route oral, dose 10 mg/kg, time <=48; settings: in vivo; summary of the method: as §2
[11] = test system: HT-29; assay: Antitumor activity against human HT-29 cells xenografted in athymic nude mouse assessed as induction of remission of tumor growth at 40 mg/kg, po in presence of 20 mg/kg encequidar measured until day 47; assay type: functional, organism-based
[12] = test system: MDA-MB-231; assay: Antitumor activity against human MDA-MB-231 cells xenografted in athymic nude mouse assessed as reduction in median number of days for tumor to reach two tumor mass doubling at 12 mg/kg, iv administered every other day for 4 doses and monitored for 70 to 82 days (reference value: 13.1 day); assay type: functional; settings: time 70-82 day
[13] = Drug excretion in dog bile at 6 mg/kg, po in presence of 3 mg/kg encequidar; assay type: ADME, organism-based, Canis lupus familiaris; settings: in vivo
[14] = Tmax in Sprague-Dawley rat at 20 mg/kg, po measured upto 24 hrs by LC-MS/MS analysis; assay type: ADME, organism-based; settings: in vivo
[15] = test system: NCI-H460; assay: Antitumor activity against human NCI-H460 cells xenografted in athymic nude mouse assessed as median tumor growth delay at 30 mg/kg, po administered every other day for 4 doses in presence of 12 mg/kg encequidar and monitored for 48 days; assay type: functional; settings: time 48 day
Summary of the method: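 Female athymic NCr-nu mice carried subcutaneous NCI-H460 xenografts. […] Tumor weights and body weights were followed for 48 days after implantation. Read-out was median tumor growth delay.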

[16] = Drug accumulation in Beagle dog plasma at 6 mg/kg, po administered once per week for 4 weeks in presence of 3 mg/kg encequidar by LC-MS/MS analysis; assay type: ADME, organism-based, Canis lupus familiaris; settings: in vivo, 672 h
[17] = Cmax in Sprague-Dawley rat at 20 mg/kg, po measured upto 24 hrs by LC-MS/MS analysis; assay type: ADME, organism-based; design: route oral, dose 20 mg/kg, time <=24; settings: in vivo
[18] = Ratio of drug concentration in BALB/c mouse spleen to plasma at 20 mg/kg, po measured upto 24 hrs in presence of 10 mg/kg encequidar by LC-MS/MS analysis; assay type: ADME, organism-based
[19] = test system: MDA-MB-231; assay: Antitumor activity against human MDA-MB-231 cells xenografted in athymic nude mouse assessed as reduction in tumor growth at 30 mg/kg, po administered every other day for 4 doses in presence 12 mg/kg encequidar and monitored for 70 to 82 days; assay type: functional, organism-based; settings: time 70-82 day
[20] = Drug distribution in BALB/c mouse intestine at 20 mg/kg, po measured upto 24 hrs in presence of 10 mg/kg encequidar by LC-MS/MS analysis; assay type: ADME, organism-based; settings: in vivo

Row | Papp A→B at 2 h [1] [×10⁻⁶ cm/s] | inhibition (INH) [2] [%] | Cmax [3] [ng/mL] | bioavailability [4] [%] | Cmax [5] [ng/mL] | AUC(0-t) at 48 h [6] [ng·h/mL] | bioavailability [7] [%] | Drug uptake [8] | Tmax [9] [h] | AUC(0-t) at 48 h [10] [ng·h/mL] | Compound | Activity [11] | Time [12] [days] | Drug excretion [13] | Tmax [14] [h] | Time [15] [days] | Drug uptake [16] | Cmax [17] [ng/mL] | Kp at 24 h [18] | Activity [19] | Drug uptake [20]
1 | 0.002 | < 50 | 7.1 | 11.2 | 26.6 | 1920 | 6.25 | Active | 13.3 | 129 | COc1cc2c(cc1OC)CN(CCc1ccc(-n3nnc(-c4cc(OC)c(OC)cc4NC(=O)c4cc(=O)c5ccccc5o4)n3)cc1)CC2 |  |  |  |  |  |  |  |  |  | 
2 |  |  |  |  |  |  |  |  |  |  | CC(=O)O[C@H]1C(=O)[C@@]2(C)[C@H]([C@H](OC(=O)c3ccccc3)[C@]3(O)C[C@H](OC(=O)[C@H](O)[C@@H](NC(=O)c4ccccc4)c4ccccc4)C(C)=C1C3(C)C)[C@]1(OC(C)=O)CO[C@@H]1C[C@@H]2O [PACLITAXEL] | Active | 26.1 | Metabolite_Detected | 0.9 | 9.9 | Not Active | 127 | > 1 | Active | Active
